The results in this text go back to ChEMBL document CHEMBL5104120, “Morpholine substituted quinazoline derivatives as anticancer agents against MCF-7, A549 and SHSY-5Y cancer cell lines and mechanistic studies” (RSC Med Chem, 2022).

Structures are written as SMILES. pIC50: −log10 of the molar value. Where only a bound is given, the exact number is not on record here.

Series [1] deals with A549. Description: Antiproliferative activity against human A549 cells assessed as inhibition of cell growth incubated for 48 hrs by MTT assay. The format is functional, cell-based. To be noted: A549, 48 h. In outline: (§1)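 Cell lines from NCCS; ~8000 cells/well grown 24 h at 37 °C, 5% CO2, serum-starved 8 h to synchronize, then complete medium restored. Compounds applied at 1, 5, 10 and 25 μM in triplicate for 48 h. MTT added after medium removal, 4 h in dark; formazan dissolved in DMSO, absorbance at 590 nm read as % viability (mean ± S.D.); IC50 in μM.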
(Tetrazolium assays rely on reduction of a dye to a coloured formazan, in cell work by metabolically active cells.)

Series [2] concerns MCF7. Kind of series: Antiproliferative activity against human MCF7 cells assessed as inhibition of cell growth incubated for 48 hrs by MTT assay. The format is functional, cell-based. The settings on record: MCF7, 48 h. In outline:
as §1

Series [3] deals with SH-SY5Y. Kind of series: Antiproliferative activity against human SH-SY5Y cells assessed as inhibition of cell growth incubated for 48 hrs by MTT assay. The format is functional, cell-based. A digest of the protocol:
as §1

Series [4] can be described thus: Cytotoxicity against human HEK293 cells assessed as inhibition of cell growth incubated for 48 hrs by MTT assay. The format is toxicity, cell-based.
Series [5] concerns SH-SY5Y. Kind of series: Cell cycle arrest in human SH-SY5Y cells assessed as cells in G0/G1 phase at 10 uM incubated for 48 hrs by PI staining based flow cytometry analysis (reference value: 53.2 %). The format is functional. (A flow cytometer gives signals particle by particle.)
Series [6] relates to SH-SY5Y. Description: Cell cycle arrest in human SH-SY5Y cells assessed as cells in S phase at 10 uM incubated for 48 hrs by PI staining based flow cytometry analysis (reference value: 16.2 %). The format is functional.
Series [7] has as its system SH-SY5Y. Kind of series: Cell cycle arrest in human SH-SY5Y cells assessed as cells in G2 phase at 10 uM incubated for 48 hrs by PI staining based flow cytometry analysis (reference value: 31.1 %). The format is functional.
Series [8] has as its system SH-SY5Y. Description: Induction of apoptosis in human SH-SY5Y cells assessed as viable cells at 10 uM incubated for 48 hrs by AnnexinV staining based cytofluorimetric analysis (reference value: 98.6 %). The format is functional. To be noted: read-out: Activity. A digest of the protocol: (§2)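 SHSY5Y cells grown in 6-well plates and exposed to compounds at 10 μM for 48 h. Cells plus medium centrifuged at 1200 rpm for 5 min, washed in 1× PBS, then incubated with Annexin V/dead cell reagent 30 min at room temperature in dark. Annexin V […] populations quantified on a Muse cytofluorimetric analyzer.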

In series [9] the test system is SH-SY5Y. Description: Induction of apoptosis in human SH-SY5Y cells assessed as early apoptotic cells at 10 uM incubated for 48 hrs by AnnexinV staining based cytofluorimetric analysis (reference value: 1.16 %). The format is functional. In outline: as §2
Series [10] deals with SH-SY5Y. Kind of series: Induction of apoptosis in human SH-SY5Y cells assessed as late apoptotic cells at 10 uM incubated for 48 hrs by AnnexinV staining based cytofluorimetric analysis (reference value: 0.24 %). The format is functional. A digest of the protocol:
as §2

Series [11] concerns SH-SY5Y. Kind of series: Induction of apoptosis in human SH-SY5Y cells assessed as necrotic cells at 10 uM incubated for 48 hrs by AnnexinV staining based cytofluorimetric analysis (reference value: 0 %). The format is functional. A digest of the protocol: as §2
The subject of series [12] is L1210. Description: Antiproliferative activity against mouse L1210 cells assessed as inhibition of cell growth incubated for 72 hrs by tryphan blue staining. The format is functional, cell-based. To be noted: L1210, 72 h.
The subject of series [13] is HeLa. Description: Antiproliferative activity against human HeLa cells assessed as inhibition of cell growth incubated for 72 hrs by tryphan blue staining. The format is functional, cell-based.
The subject of series [14] is B16. Kind of series: Antiproliferative activity against mouse B16 cells assessed as inhibition of cell growth incubated for 72 hrs by tryphan blue staining. The format is functional, cell-based. The settings on record: B16, 72 h.
Series [15] deals with NIH3T3. Description: Antiproliferative activity against mouse NIH3T3 cells assessed as inhibition of cell growth incubated for 72 hrs by tryphan blue staining. The format is functional, cell-based. The settings on record: NIH3T3, 72 h.
Series [16] relates to HT-29. Description: Antiproliferative activity against human HT-29 cells assessed as inhibition of cell growth incubated for 72 hrs by SRB assay. The format is functional, cell-based. To be noted: HT-29, 72 h. (In general: Sulforhodamine B stains cellular protein and so reports cell mass.)
Series [17] relates to MCF7. Description: Antiproliferative activity against human MCF7 cells assessed as inhibition of cell growth incubated for 72 hrs by SRB assay. The format is functional, cell-based. The settings on record: MCF7, 72 h.

What is called pIC50 is the negative decadic logarithm of the IC50, by convention in mol/L. With `Fc1cccc(Cl)c1-c1nc(N2CCOCC2)c2ccccc2n1`, the values for the pIC50 in series [1], in [2] and in series [3] were 4.75, under 4.60 and 4.66, respectively.

By IC50 is commonly meant the concentration needed to halve the response being measured. As to `FC(F)(F)c1ccc(-c2nc(N3CCOCC3)c3ccccc3n2)cc1`, the pIC50 in series [1] is 5.01; in [2], 5.17; in series [3], 4.80. Moreover, in series [4], the IC50 at 48 h was over 25 µM.

`Oc1ccc(-c2nc(N3CCOCC3)c3ccccc3n2)cc1`: the pIC50 in series [1] is 4.90; in [2], 5.25; in series [3], 4.69. In addition, the IC50 at 48 h in series [4] is over 25 µM.

Take `Cc1ccc(-c2nc(N3CCOCC3)c3ccccc3n2)cc1`: the figures for the pIC50 in [1], in series [2] and in [3] were 4.72, 5.31 and 4.74, respectively.

For `CSc1ccc(-c2nc(N3CCOCC3)c3ccccc3n2)cc1`, the negative-log IC50 (pIC50) is 4.75 in series [1], 4.99 in series [2] and 4.61 in series [3].

Take `Fc1ccccc1-c1nc(N2CCOCC2)c2ccccc2n1`: the pIC50 in series [1] was 4.97; in series [2], under 4.60; in [3] it was under 4.60.

For the compound `COc1cc(-c2nc(N3CCOCC3)c3ccccc3n2)cc(OC)c1OC`, the figures for the pIC50 in series [1], in series [2] and in series [3] were 5.07, 5.50 and 5.47, respectively. Besides, the Activity in series [5] is recorded as 62.1%; in [6], 14.4%; in series [7] it was 24.3%; in [9], 2.71%; in series [10] it was 77.6%; in series [11], 19.2%. Besides, the viability at 10 µM in series [8] was 0.42%.

On to `N#Cc1ccc(-c2nc(N3CCOCC3)c3ccccc3n2)cc1`, for which the pIC50 in series [1] is 4.96; in series [2], under 4.60; in series [3] it was under 4.60.

Regarding `CN(C)c1ccc(-c2nc(N3CCOCC3)c3ccccc3n2)cc1`, the values for the pIC50 in series [1], in [2] and in series [3] were 4.98, 5.19 and 5.02, respectively. The IC50 at 48 h in series [4] is over 25 µM. Besides, the Activity amounted to 59% in series [5]; 15.3% in series [6]; 26.2% in series [7]; 2.23% in [9]; 78.2% in [10]; 19% in [11]. For the same compound, in series [8], the viability at 10 µM stood at 0.55%.

With `c1ccc(-c2nc(N3CCOCC3)c3ccccc3n2)cc1`, the negative logarithm of the IC50 (pIC50) is 5.02 in series [1], under 4.60 in [2] and under 4.60 in series [3].

`O=[N+]([O-])c1ccc(-c2nnc3c4cc(Cl)ccc4nc(N4CCOCC4)n23)s1`: the pIC50 was 6.24 in [12], 5.19 in [13], 6.62 in series [14] and 5.56 in series [15].

`CC(C)c1ccc(-c2nc(N3CCOCC3)c3ccccc3n2)cc1`: the pIC50 is 5.02 in series [1], 4.98 in [2] and 4.82 in series [3].

In the case of `O=C1Nc2ccc(F)cc2/C1=N/Nc1nc(-c2ccccc2)nc2ccccc12`, the pIC50 in series [16] is 4.84; in series [17], 5.13.

As for `COc1ccc(-c2nc(N3CCOCC3)c3ccccc3n2)cc1`, the values for the pIC50 in series [1], in series [2] and in [3] were 4.68, 5.30 and under 4.60, respectively. Also, the half-inhibitory concentration (IC50) at 48 h in [4] was over 25 µM.

Take `c1ccc2[nH]c(-c3nc(N4CCOCC4)c4ccccc4n3)cc2c1`: the pIC50 is 4.94 in series [1], under 4.60 in [2] and 4.84 in series [3].

`COc1cc2c(c(OC)c1OC)-c1ccc(OC)c(=O)cc1[C@@H](NC(C)=O)CC2` [COLCHICINE]: the pIC50 in series [1] was 5.29; in series [2], 5.28; in series [3], 5.10. In addition, the IC50 at 48 h in series [4] is over 25 µM.
